# Data as given in ChEMBL document CHEMBL1155435, “Design, synthesis and evaluation of constrained tetrahydroimidazopyrimidine derivatives as antagonists of corticotropin-releasing factor type 1 receptor (CRF1R)” (Bioorg Med Chem Lett, 2010).
# The source made the active and inactive calls. The calls are words filed in the database; no cut-off is given here.
# Legend:
# [1] = molecular target: T1, Corticotropin-releasing factor receptor 1 (Homo sapiens, UniProt P34998); assay: Displacement of [125I]Tyr-o-CRF from human CRFR1 expressed in human IMR32 cells; type: cell-based, IMR-32
# T1 sequence (P34998 whole entry): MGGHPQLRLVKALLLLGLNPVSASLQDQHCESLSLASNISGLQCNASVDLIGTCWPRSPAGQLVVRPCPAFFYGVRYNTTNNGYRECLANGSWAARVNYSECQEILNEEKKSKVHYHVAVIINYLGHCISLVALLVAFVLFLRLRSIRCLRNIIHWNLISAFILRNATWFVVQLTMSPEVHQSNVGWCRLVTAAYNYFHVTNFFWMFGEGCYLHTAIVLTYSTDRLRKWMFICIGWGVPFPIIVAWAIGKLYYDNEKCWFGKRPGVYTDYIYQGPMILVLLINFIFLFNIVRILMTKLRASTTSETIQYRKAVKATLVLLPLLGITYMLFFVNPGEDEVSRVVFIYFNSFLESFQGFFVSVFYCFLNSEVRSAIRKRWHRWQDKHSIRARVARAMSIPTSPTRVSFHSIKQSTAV
# Procedure, shortened: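 Radioligand displacement of [125I]-Tyr-o-CRF from human CRF1 receptor expressed endogenously on intact IMR-32 human neuroblastoma cells. The protocol follows an earlier report.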
# [2] = Drug level in mouse brain at 32 mg/kg, ip after 1 hr; type: ADME, organism-based; parameters: dose 32 mg/kg, route intraperitoneal; conditions: read-out: Drug uptake
# Procedure, shortened: (§1)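 Mice were dosed ip at 32 mg/kg in cremophor/DMSO/water (1:1:8). Brain and plasma were sampled at 30 min and 1 h after dosing. Brain level is given as ng compound per g brain, alongside the brain/plasma concentration ratio.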
# [3] = Ratio of drug level in mouse brain to plasma at 32 mg/kg, ip after 30 mins; type: ADME, organism-based; parameters: dose 32 mg/kg, route intraperitoneal; procedure, shortened: as §1
# [4] = Ratio of drug level in mouse brain to plasma at 32 mg/kg, ip after 1 hr; type: ADME, organism-based; parameters: dose 32 mg/kg, route intraperitoneal; procedure, shortened: as §1
# [5] = tested on: Mus musculus; assay: Anxiolytic activity in ip dosed mouse assessed as decrease reduction of stretched attenuated postures by canopy test; type: functional
# Procedure, shortened: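 Mouse canopy test for anxiety-like behaviour. Compound was given ip in cremophor/DMSO/water (1:1:8) at several doses. The read-out was the total count of stretched attend postures. The protocol follows an earlier report.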
# [6] = Drug level in mouse brain at 32 mg/kg, ip after 30 mins; type: ADME, organism-based; parameters: dose 32 mg/kg, route intraperitoneal; conditions: read-out: Drug uptake; procedure, shortened: as §1
SMILES,Ki [1],also measured
CCCN(CC1CC1)C(=O)c1c(CC)nc2n1CCC(=O)N2c1c(C)cc(C)cc1C,> 5000 nM,
Cc1cc(C)c(N2CCCn3c2nc(C(F)(F)F)c3CN2CCCN(C)CC2)c(C)c1,> 5000 nM,
CCCN(CC1CC1)C(=O)c1c(C(F)(F)F)nc2n1CCCN2c1c(C)cc(C)cc1C,1200 nM,
CCCN(CCC)C(=O)c1c(C)nc2n1CCC(=O)N2c1c(C)cc(C)cc1C,> 5000 nM,
CCc1nc2n(c1C(=O)N(CC)Cc1ccccc1)CCC(=O)N2c1c(C)cc(C)cc1C,> 5000 nM,
CCCN(CCC)C(=O)c1c(CC)nc2n1CCC(=O)N2c1c(C)cc(C)cc1C,> 5000 nM,
Cc1cc(C)c(N2CCCn3c2nc(C(F)(F)F)c3CN2CCSCC2)c(C)c1,441 nM,
Cc1cc(C)c(N2C(=O)CCn3c2nc(C)c3C(=O)N2CCOCC2)c(C)c1,> 5000 nM,
Cc1cc(C)c(N2CCCn3c2nc(C(F)(F)F)c3CN2CCCCC2)c(C)c1,245 nM,
CCCN(CCc1ccccc1)C(=O)c1c(C)nc2n1CCCN2c1c(C)cc(C)cc1C,1700 nM,
CCCN(CC1CC1)C(=O)c1c(C)nc2n1CCCN2c1c(C)cc(C)cc1C,> 5000 nM,
CCCN(Cc1ccccc1)C(=O)c1c(C)nc2n1CCCN2c1c(C)cc(C)cc1C,> 5000 nM,
C=CCN(CC=C)C(=O)c1c(CC)nc2n1CCC(=O)N2c1c(C)cc(C)cc1C,> 5000 nM,
Cc1cc(C)c(N2C(=O)CCn3c2nc(C)c3C(=O)N2CCN(c3ccccc3F)CC2)c(C)c1,> 5000 nM,
CCCN(CC1CC1)C(=O)c1c(CC)nc2n1CCCN2c1c(C)cc(C)cc1C,2300 nM,
Cc1cc(C)c(N2CCCn3c2nc(C(F)(F)F)c3CN2CC=CCC2)c(C)c1,364 nM,
Cc1cc(C)c(N2CCCn3c2nc(C)c3C(=O)N(CC2CC2)CC2CC2)c(C)c1,3400 nM,
CCCCN(CC)C(=O)c1c(CC)nc2n1CCC(=O)N2c1c(C)cc(C)cc1C,> 5000 nM,
Cc1cc(C)c(N2CCCn3c2nc(C(F)(F)F)c3CN2CCOCC2)c(C)c1,1510 nM,
CCCN(CC1CC1)C(=O)c1c(C)nc2n1CCC(=O)N2c1c(C)cc(C)cc1C,> 5000 nM,
CCCN(CCc1ccccc1)Cc1c(C(F)(F)F)nc2n1CCCN2c1c(C)cc(C)cc1C,67 nM,
C=CCN(CC=C)C(=O)c1c(C)nc2n1CCC(=O)N2c1c(C)cc(C)cc1C,> 5000 nM,
C=CCN(CCC)C(=O)c1c(C)nc2n1CCCN2c1c(C)cc(C)cc1C,> 5000 nM,
CCCN(CC1CCC1)C(=O)c1c(C)nc2n1CCCN2c1c(C)cc(C)cc1C,3300 nM,

# Compounds with a lower Ki [1], results first:
Ki [1],SMILES,also measured
8 nM,Cc1cc(C)c(N2CCCn3c2nc(C(F)(F)F)c3CN(CC2CC2)CC(F)(F)F)c(C)c1,
21 nM,CCCN(Cc1c(C(F)(F)F)nc2n1CCCN2c1c(C)cc(C)cc1C)CC1CCC1,
14 nM,Cc1cc(C)c(N2CCCn3c2nc(C(F)(F)F)c3CN(CC2CC2)CC(F)(F)C(F)(F)F)c(C)c1,
63 nM,CCCN(CCC(F)(F)F)Cc1c(C(F)(F)F)nc2n1CCCN2c1c(C)cc(C)cc1C,
19 nM,C=CCN(CC=C)C(=O)c1c(C(F)(F)F)nc2n1CCCN2c1c(C)cc(C)cc1C,
31 nM,CCN(Cc1c(C(F)(F)F)nc2n1CCCN2c1c(C)cc(C)cc1C)CC1CC1,
32 nM,CCCN(Cc1c(C(F)(F)F)nc2n1CCCN2c1c(C)cc(C)cc1C)CC1CC1,concentration at 1 h [2]: 217 ng/g; Kp at 0.5 h [3]: 1.2; Kp at 1 h [4]: 1; Activity [5]: Active; concentration at 0.5 h [6]: 352 ng/g
27 nM,Cc1cc(C)c(N2CCCn3c2nc(C(F)(F)F)c3CN(CC2CCC2)CC(F)(F)F)c(C)c1,
38 nM,Cc1cc(C)c(N2CCCn3c2nc(C(F)(F)F)c3CN(CCc2ccccc2)CC(F)(F)F)c(C)c1,
48 nM,C=CCN(CCC)Cc1c(C(F)(F)F)nc2n1CCCN2c1c(C)cc(C)cc1C,
